The record followed here is PMC4515784 (Journal of Medicinal Chemistry, 2015).

The target of series [1] is hSERT (Homo sapiens, UniProt P31645). It is filed as cell-based.
Series [2] can be described thus: Reversed-phase HPLC relative lipophilicity. It is filed as physicochemical. Particulars: C-18 column, 45% MeOH/CH3CN (1:1) and 55% water with Et3N and HOAc, 3.0 mL/min. The gist of the method: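 Waters C-18 Nova-Pak column (8 × 100 mm, 6 μm, radial compression). Organic phase MeOH/CH3CN 1:1 v/v; aqueous phase contained Et3N (2.1% v/v) and HOAc (2.8% v/v). Isocratic 45% organic/55% aqueous at 3.0 mL/min, with one analogue run at 42%/58%. Retention time and k′ recorded for radioiodinated products, matched to nonradioactive standards by coelution.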

The target of series [3] is HA-hSERT (Homo sapiens, UniProt P31645). As to the kind of experiment: hSERT photoaffinity labeling in HA-hSERT LLCPK1 cells. It is filed as binding.
HA-hSERT, sequence (P31645 whole entry): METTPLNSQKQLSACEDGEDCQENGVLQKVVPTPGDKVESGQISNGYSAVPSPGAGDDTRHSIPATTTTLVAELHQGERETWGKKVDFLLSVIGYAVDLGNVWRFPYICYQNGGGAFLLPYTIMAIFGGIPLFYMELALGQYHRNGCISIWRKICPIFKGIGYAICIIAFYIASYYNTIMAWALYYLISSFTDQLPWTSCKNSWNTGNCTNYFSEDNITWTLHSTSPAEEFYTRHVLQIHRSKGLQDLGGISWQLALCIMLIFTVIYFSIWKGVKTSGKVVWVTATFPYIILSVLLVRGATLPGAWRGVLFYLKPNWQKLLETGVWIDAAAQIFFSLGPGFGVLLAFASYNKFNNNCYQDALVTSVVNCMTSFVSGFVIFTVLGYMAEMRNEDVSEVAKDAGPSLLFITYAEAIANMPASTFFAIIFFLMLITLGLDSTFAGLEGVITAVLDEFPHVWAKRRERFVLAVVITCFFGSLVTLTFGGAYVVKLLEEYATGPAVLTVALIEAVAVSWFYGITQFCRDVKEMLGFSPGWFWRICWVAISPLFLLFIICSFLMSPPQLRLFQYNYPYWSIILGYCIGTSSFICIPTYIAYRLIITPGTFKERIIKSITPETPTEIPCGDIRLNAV

hSERT, sequence (P31645 whole entry): as above

On to `CN(C)CCC[C@@]1(c2ccc(F)cc2)OCc2cc(CNC(=O)CCc3ccc(N=[N+]=[N-])c(I)c3)ccc21` [compound 22, (S)-3-(4-Azido-3-iodophenyl)-N-((1-(3-(dimethylamino)propyl)-1-(4-fluorophenyl)-1,3-dihydroisobenzofuran-5-yl)methyl)propanamide], for which the “Reduction in WT hSERT affinity compared to (S)-citalopram” value in series [1] was 17 fold.
On the same count and under the same terms, next, `CN(CCC[C@@]1(c2ccc(F)cc2)OCc2cc(C#N)ccc21)CCc1ccc(N=[N+]=[N-])c(I)c1` [compound 15, (S)-1-(3-((4-Azido-3-iodophenethyl)(methyl)amino)propyl)-1-(4-fluorophenyl)-1,3-dihydroisobenzofuran-5-carbonitrile]: 100 fold.
With `CN(CCC[C@@]1(c2ccc(F)cc2)OCc2cc(C#N)ccc21)CCc1ccc(N=[N+]=[N-])c([125I])c1` [[^125I]15, (S)-1-(3-((4-Azido-3-[^125I]-iodophenethyl)(methyl)amino)propyl)-1-(4-fluorophenyl)-1,3-dihydroisobenzofuran-5-carbonitrile], the “Capacity factor k′ (relative lipophilicity)” value in series [2] amounted to 18.3. Besides, in series [3], the “Irreversible (covalent) labeling of hSERT upon photoactivation” value was “covalently label”.
With `CN(C)CCC[C@@]1(c2ccc(F)cc2)OCc2cc(CNC(=O)CCc3ccc(N=[N+]=[N-])c([125I])c3)ccc21` [[^125I]22, (S)-3-(4-Azido-3-[^125I]-iodophenyl)-N-((1-(3-(dimethylamino)propyl)-1-(4-fluorophenyl)-1,3-dihydroisobenzofuran-5-yl)methyl)propanamide], in series [2], the “Capacity factor k′ (relative lipophilicity)” value is on record as 10.4. Further, in series [3], the “Effect of (S)-citalopram preincubation on irreversible hSERT labeling (in words)” value was “completely eliminated” and the “Irreversible (covalent) labeling of hSERT upon photoactivation” value is “covalently label”.
Taken in the same sequence, the figures for `CN(C)CCC[C@@]1(c2ccc(F)cc2)OCc2cc(CNC(=O)c3ccc(N=[N+]=[N-])c([125I])c3)ccc21` [[^125I]26, (S)-4-Azido-N-((1-(3-(dimethylamino)propyl)-1-(4-fluorophenyl)-1,3-dihydroisobenzofuran-5-yl)methyl)-3-[^125I]-iodobenzamide] were 10.6, “completely eliminated” and “covalently label”.
Consider `CN(C)CCC[C@@]1(c2ccc(F)cc2)OCc2cc(CNC(=O)c3ccc(N=[N+]=[N-])c(I)c3)ccc21` [compound 26, (S)-4-Azido-N-((1-(3-(dimethylamino)propyl)-1-(4-fluorophenyl)-1,3-dihydroisobenzofuran-5-yl)methyl)-3-iodobenzamide], for which, in series [1], the “Reduction in WT hSERT affinity compared to (S)-citalopram” value is given as 11 fold.
